{
  "source": "paper PMC11378026",
  "about": "(RSC Advances, 2024)",
  "key": {"[1]": {"tested_on": "breast cancer (MCF-7) cell line", "test": "MTT cytotoxicity assay on MCF-7 cells", "type": "cell-based, human"}, "[2]": {"tested_on": "breast epithelial (MCF10A) cell line", "test": "MTT cytotoxicity assay on MCF10A cells", "type": "cell-based", "settings": "Homo sapiens, MCF-10A, read-out: IC50 (μg mL^−1) ± SD against MCF-10A", "procedure,_shortened": "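Mycoplasma-free MCF-10A cells, run in triplicate, were exposed to increasing doses of test compound, with 5-fluorouracil as positive control. MTT was added for 4 h, formazan was dissolved in DMSO, and absorbance was read at 570 and 630 nm. Viability = (A − A0)/(ANC − A0), using mean absorbances of treated, blank and cells-only wells. IC50 was derived from viability.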"}, "breast cancer cells": {"tested_on": "breast cancer cells", "settings": "cited from earlier work"}},
  "note": "Like-named read-outs stand apart in the source and are kept apart here.",
  "data": [
    {"compound": "O=c1[nH]cc(F)c(=O)[nH]1", "note": "[5-FU, 5-fluorouracil, reference compound]", "values": [
      {"measurement": "IC50", "setting": "[1]; Homo sapiens, MCF7, read-out: IC50 (μg mL^−1) ± SD against MCF-7", "result": "28.3 ± 1.89", "unit": "µg/mL"},
      {"measurement": "Selectivity index (SI)", "setting": "[1]; cancer MCF-7 cells over healthy MCF10A cells", "result": 1.45},
      {"measurement": "IC50", "setting": "[2]", "result": "41 ± 1.89", "unit": "µg/mL"}
    ]},
    {"compound": "N.N.O=C([O-])C1(C(=O)[O-])CCC1.[Pt+2]", "note": "[Carboplatin]", "values": [
      {"measurement": "IC50", "setting": "breast cancer cells; ref S2", "result": 73.5, "unit": "µM"}
    ]},
    {"compound": "N.N.[Cl][Pt][Cl]", "note": "[Cisplatin]", "values": [
      {"measurement": "IC50", "setting": "breast cancer cells; ref S1", "result": 12.2, "unit": "µM"}
    ]},
    {"compound": "O=C1[O][Pt]2([NH][C@@H]3CCCC[C@H]3[NH]2)[O]C1=O", "note": "[Oxaliplatin]", "values": [
      {"measurement": "IC50", "setting": "breast cancer cells; ref S2", "result": 21.9, "unit": "µM"}
    ]}
  ]
}
